Experimental data collected from several papers.
Compare with care: the assays were run in different laboratories.
Matrix: plasma

OCc1ncc2n1-c1ccc(Cl)cc1C(c1ccccc1F)=NC2  AUC(0-inf) (human; oral; 2 mg): 9.63 ng·h/mL
COc1ccc(C[C@@H]2NC(=O)[C@H]([C@@H](C)O)NC(=O)[C@@H]3[C@@H]4CCN3C(=O)[C@@H]3Cc5cn(c6ccc(F)cc56)CCCCCCN(Cc5ccc(cc5)CCNC(=O)[C@]5(C)CCCN5C2=O)C(=O)CCC(=O)N[C@@H](C)C(=O)N[C@H](CNC(=O)CCCCC[N+](C)(C)C)C(=O)N[C@@H](Cc2cccc(c2)CNC(=O)CO4)C(=O)N3)cc1  AUC(0-t) (human; oral; 200 mg; single dose): 0.481 µM·h
Cc1ncc2n1-c1ccc(Cl)cc1C(c1ccccc1F)=NC2  AUC (male human; oral; 7.5 mg): 117 ng·h/mL
C=C(C)[C@@H]1CC[C@]2(NCCN3CCS(=O)(=O)CC3)CC[C@]3(C)[C@H](CC[C@@H]4[C@@]5(C)CC=C(C6=CC[C@@](COc7ncccc7C#N)(C(=O)O)CC6)C(C)(C)[C@@H]5CC[C@]43C)[C@@H]12  AUC(0-inf) (human; oral; 100 mg; fasted, tablet): 28000 ng·h/mL
CC(=C/C=C/C(C)=C/C(=O)O)/C=C1\CCCc2ccccc21  AUC(0-inf) (human; oral; 20 mg; single dose, fasted, healthy volunteers): 827 ng·h/mL
CC(C)[C@H](N)C(=O)NCCCS(=O)(=O)O  AUC(0-t) (human; oral; 256.5 mg; multiple doses, twice daily, fasted): 11200 ng·h/mL
CN(C)CCc1c[nH]c2ccccc12  AUC(0-inf) (human; intravenous; 9 mg; healthy volunteers, infusion): 5.87 ng·h/mL
c1cc([C@H]2CC[C@]3(CC2)OO[C@]2(O3)C3CC4CC(C3)CC2C4)ccc1OCCN1CCOCC1  AUC(0-inf) (human; oral; 200 mg; patients): 3180 ng·h/mL
N=C(N)NCCC[C@@H](NC(=O)[C@@H](N)Cc1ccccc1)C(=O)N[C@@H](Cc1ccccc1)C(=O)N[C@@H](CCCCN)C(N)=O  AUC(0-t) (human; subcutaneous; 25 mg; patients): 4620 ng·h/mL
C=CCNc1c(O)cc2c(O)c1C[C@@H](C)C[C@H](OC)[C@H](O)[C@@H](C)/C=C(\C)[C@H](OC(N)=O)[C@@H](OC)/C=C\C=C(/C)C(=O)N2  AUC(0-inf) (human; intravenous; 400 mg/m²; patients, infusion): 11700 ng·h/mL
